Data on one compound can be found in ChEMBL document CHEMBL3085690, “Naturally occurring antimicrobial peptide OH-CATH30 selectively regulates the innate immune response to protect against sepsis” (J Med Chem, 2013).

Test [1] deals with Mus musculus. The test is described as follows: Stimulation of innate immune response in Kunming mouse assessed as increase of IL-6 level in peritoneal lavage at 10 mg/kg, ip after 5 hrs. Type of test: functional, organism-based. Set-up: dose 10 mg/kg. An outline of the steps:
(§1)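 Female Kunming mice (18−22 g) received a single ip injection of peptide at 10 mg/kg in sterile saline. Peritoneal lavage was collected in 2 mL of cold sterile saline 5 h later, and cytokines and chemokines were measured by ELISA. Data are mean ± SD from four mice, compared by unpaired t test.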

Test [2] relates to BMDM. The test is described as follows: Induction of CXCL11 mRNA up-regulation in mouse BMDM at 20 ug/ml after 3 hrs by qRT-PCR analysis. The class given is functional. An outline of the steps: (§2)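 Murine BMDMs stimulated with peptide, then target mRNA quantified by qRT-PCR. Expression normalized to GAPDH, with untreated cells set to 1.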
(Quantitative PCR measures a nucleic acid by following its amplification.)

Test [3] concerns Mus musculus. The test is described as follows: Stimulation of innate immune response in Kunming mouse assessed as protection against Escherichia coli ATCC 25922-induced mortality by measuring survival rate at 10 mg/kg, ip administered 24 hrs before bacterial infection measured up to 7 days. The class given is functional, organism-based. Set-up: dose 10 mg/kg. An outline of the steps: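 Female Kunming mice were challenged ip with E. coli 25922 at 2.5 × 10^8 CFU/mouse (n = 10). Peptide at 10 mg/kg in sterile saline was given ip at −24 h or +3 h relative to inoculation. Mice were monitored every 6 h and mortality was recorded for up to 7 days, with humane end points. Survival curves were compared by log-rank test.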

Test [4] deals with Mus musculus. The test is described as follows: Stimulation of innate immune response in neutropenic Kunming mouse infected with Pseudomonas aeruginosa ATCC 27853 assessed as increase of resident monocytes/macrophagess in peritoneal lavage at 10 mg/kg, ip. The class given is functional, organism-based. Set-up: dose 10 mg/kg. An outline of the steps:
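Mice were made neutropenic with ip cyclophosphamide, 150 mg/kg on day 0 and 100 mg/kg on day 3. They were then injected ip with peptide at 10 mg/kg. Peritoneal cells were collected up to 24 h afterwards and typed by flow cytometry after GR1/F4/80 staining.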

The test system of test [5] is BMDM. As to the kind of experiment: Induction of CCL3 mRNA up-regulation in mouse BMDM at 20 ug/ml after 3 hrs by qRT-PCR analysis. The class given is functional. In outline:
as §2

Test [6] can be described thus: Induction of IL-17alpha mRNA up-regulation in mouse BMDM at 20 ug/ml after 3 hrs by qRT-PCR analysis relative to control. Type of test: functional. In outline: as §2
The test system of test [7] is Mus musculus. The test is described as follows: Stimulation of innate immune response in clodronate liposomes treated Kunming mouse monocytes depletion model assessed as increase of CXCL2 production in peritoneal lavage at 10 mg/kg, ip. The class given is functional, organism-based. Set-up: dose 10 mg/kg.
Test [8] deals with RAW264.7. The test is described as follows: Inhibition of LPS-induced nitric oxide production in mouse RAW264.7 cells 2 to 50 ug/ml after 6 hrs by ELISA. The class given is functional, cell-based. On the technique in general: In an ELISA, binding on a coated surface is turned into a signal by an enzyme label.
In test [9] the test system is Mus musculus. The test is described as follows: Stimulation of innate immune response in Kunming mouse infected with Pseudomonas aeruginosa ATCC 27853 assessed as effect on TNFalpha production in peritoneal lavage at 10 mg/kg, ip after 5 hrs by ELISA. Type of test: functional, organism-based. Set-up: dose 10 mg/kg.
For test [10], the system named is RAW264.7. The test is described as follows: Inhibition of LTA-induced TNFalpha production in mouse RAW264.7 cells 2 to 50 ug/ml after 6 hrs by ELISA. Type of test: functional, cell-based.
Test [11] can be described thus: Induction of IL-1beta mRNA up-regulation in mouse BMDM at 20 ug/ml after 3 hrs by qRT-PCR analysis relative to control. Type of test: functional. In outline: as §2
Test [12] has as its system Mus musculus. The test is described as follows: Stimulation of innate immune response in Kunming mouse assessed as protection against Staphylococcus aureus ATCC 25923-induced mortality by measuring survival rate at 10 mg/kg, ip administered 5 hrs before bacterial infection measured up to 7 days. Type of test: functional. As to conditions: route intraperitoneal. An outline of the steps:
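Female Kunming mice (18−22 g) received a single ip dose in sterile saline 5 h before ip challenge with P. aeruginosa 27853 (8 × 10^7 CFU/mouse; n = 8) or S. aureus 25923 (2 × 10^8 CFU/mouse; n = 10). Mice were checked every 6 h for up to 7 days, with a humane end point. Curves were compared by log-rank test.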

Test [13] deals with BMDM. The test is described as follows: Induction of CXCL3 mRNA up-regulation in mouse BMDM at 20 ug/ml after 3 hrs by qRT-PCR analysis. The class given is functional. An outline of the steps: as §2
For test [14], the target named is Transcription factor p65 (Mus musculus) (UniProt Q04207). As to the kind of experiment: Activation of NFkappaB p65 in mouse BMDM assessed as phosphorylation at 10 ug/ml after 15 to 30 mins by Western blotting. In outline: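 BMDMs came from mouse bone marrow cultured in RPMI 1640 with 10% FCS and 20% L929-conditioned medium. After treatment, lysates were run on 10% SDS−PAGE, transferred to PVDF, blocked with 5% BSA, and probed for phospho-p65. Detection used an HRP anti-rabbit IgG secondary and chemiluminescence.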
Transcription factor p65 (Mus musculus), sequence (Q04207 whole entry): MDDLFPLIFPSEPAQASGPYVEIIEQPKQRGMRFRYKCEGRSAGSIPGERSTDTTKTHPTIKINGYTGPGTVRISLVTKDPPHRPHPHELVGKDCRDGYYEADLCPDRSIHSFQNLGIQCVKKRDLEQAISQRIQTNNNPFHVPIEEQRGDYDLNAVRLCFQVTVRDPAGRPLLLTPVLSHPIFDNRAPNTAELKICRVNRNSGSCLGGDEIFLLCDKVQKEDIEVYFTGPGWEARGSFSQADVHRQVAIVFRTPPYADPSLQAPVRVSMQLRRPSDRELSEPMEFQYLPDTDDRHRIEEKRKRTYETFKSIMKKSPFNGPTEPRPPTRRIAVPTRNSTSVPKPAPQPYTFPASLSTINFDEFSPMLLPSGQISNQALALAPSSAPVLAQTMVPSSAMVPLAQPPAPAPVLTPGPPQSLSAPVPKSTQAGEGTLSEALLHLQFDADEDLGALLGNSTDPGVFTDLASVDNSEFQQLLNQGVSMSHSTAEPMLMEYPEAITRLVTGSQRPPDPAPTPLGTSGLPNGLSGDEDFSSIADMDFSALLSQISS
In general terms: In western blotting, separated proteins are transferred to a membrane and probed.

The subject of test [15] is BMDM. The test is described as follows: Increase of CXCL2 protein level in mouse BMDM at 20 ug/ml after 18 hrs by ELISA. The class given is functional. In outline:
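Bone marrow-derived macrophages (RPMI 1640, 10% FCS, 20% L929-conditioned medium) stimulated with peptide for 18 h. Cytokines and chemokines in culture supernatant quantified by sandwich ELISA. Mean ± SD from three independent experiments, unpaired t test.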

In test [16] the test system is Mus musculus. The test is described as follows: Stimulation of innate immune response in Kunming mouse assessed as increase of CCL2 level in peritoneal lavage at 10 mg/kg, ip after 5 hrs. Set-up: dose 10 mg/kg. The class given is functional, organism-based. In outline:
as §1

In test [17] the test system is Mus musculus. The test is described as follows: Stimulation of innate immune response in Kunming mouse infected with Pseudomonas aeruginosa ATCC 27853 assessed as effect on CCL2 production in peritoneal lavage at 10 mg/kg, ip after 3 hrs by ELISA. Type of test: functional, organism-based. Set-up: dose 10 mg/kg. An outline of the steps: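 Mice were pretreated ip with peptide at 10 mg/kg 5 h before ip challenge with P. aeruginosa 27853 at 8 × 10^7 CFU/mouse. CCL2 and CXCL2 were measured in peritoneal lavage collected 3 h after inoculation. TNF-α and IL-6 were measured in serum collected 5 h after inoculation. All were read by ELISA; data are mean ± SD from four mice, unpaired t test.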

Test [18] is described as follows: Induction of IL-1Ra mRNA up-regulation in mouse BMDM at 20 ug/ml after 3 hrs by qRT-PCR analysis relative to control. Type of test: functional. An outline of the steps: as §2
Test [19] relates to BMDM. As to the kind of experiment: Increase of CXCL2 production in mouse BMDM after 6 hrs by ELISA in presence of CD14 Ab. The class given is functional.
In test [20] the test system is Mus musculus. The test is described as follows: Stimulation of innate immune response in Kunming mouse infected with Staphylococcus aureus ATCC 25923 assessed as reduction of bacterial burden in peritoneal lavage by measuring survival rate at 10 mg/kg, ip administered 5 hrs before bacterial infection measured up to 7 days. The class given is functional, organism-based. Set-up: dose 10 mg/kg. In outline: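 Peptide at 10 mg/kg ip was given 5 h before ip challenge with E. coli 25922 (2.5 × 10^8 CFU), P. aeruginosa 27853 (8 × 10^7 CFU) or S. aureus 25923 (2 × 10^8 CFU) per mouse. Viable bacteria were counted in peritoneal lavage collected in 2 mL of cold saline (n = 7, 6 and 8 respectively; unpaired t test). Survival was recorded for up to 7 days.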

Molecules are shown by their SMILES. Calls of active or inactive are those of the source. The calls are words filed in the database; no cut-off is given here. Peptide text beside a SMILES is read from it.

Take `CC[C@H](C)[C@H](NC(=O)[C@@H](NC(=O)[C@H](CCCNC(=N)N)NC(=O)[C@@H]1CCCN1C(=O)[C@H](CCCCN)NC(=O)[C@H](CCCCN)NC(=O)[C@H](Cc1ccccc1)NC(=O)[C@H](Cc1ccccc1)NC(=O)[C@H](CCCCN)NC(=O)[C@H](CCCCN)NC(=O)[C@H](C)NC(=O)[C@H](CCCNC(=N)N)NC(=O)[C@H](CCCCN)NC(=O)[C@H](CCCCN)NC(=O)[C@@H](NC(=O)[C@H](CO)NC(=O)[C@H](CC(N)=O)NC(=O)[C@H](CCCCN)NC(=O)[C@H](CC(C)C)NC(=O)[C@H](CCCCN)NC(=O)[C@H](CCCCN)NC(=O)[C@H](Cc1ccccc1)NC(=O)[C@H](Cc1ccccc1)NC(=O)[C@@H](N)CCCCN)C(C)C)C(C)C)C(=O)NCC(=O)N[C@H](C(=O)N[C@@H](CO)C(=O)N[C@H](C(=O)N1CCC[C@H]1C(=O)N[C@@H](Cc1ccccc1)C(=O)O)[C@@H](C)CC)C(C)C` (H-KFFKKLKNSVKKRAKKFFKKPRVIGVSIPF-OH): the result (in the test with Mus musculus [1]; in the test on Mus musculus [7]; in the test with Mus musculus [9]; in test [14]) was inactive. For the same compound, the outcome with BMDM [2], in the test on Mus musculus [3], with Mus musculus [4], in the test with BMDM [5], in the test on BMDM [13] and in the test on BMDM [15] was Active. Besides, the outcome in the test on Mus musculus [16], with Mus musculus [17], in the test on BMDM [19] and in the test on Mus musculus [20] was Active. Moreover, the “fold change (FC)” value in test [6] is listed as 51; in [11] it was 2.5; in test [18], 25. In the test with RAW264.7 [8], the inhibition entry is “Active”. The inhibition entry in the test with RAW264.7 [10] is “inactive”. Moreover, in the test on Mus musculus [12], the survival at 10 mg/kg was more than 60%.
